Measurements as given in ChEMBL document CHEMBL4715721, “Synthesis and optimization of novel allylated mono-carbonyl analogs of curcumin (MACs) act as potent anti-inflammatory agents against LPS-induced acute lung injury (ALI) in rats” (Eur J Med Chem, 2016).
In brackets after ≈: the same amount, converted by molar mass. Activity calls are given as the source filed them. No cut-off for these calls is given here.

How the values were obtained:
BEAS-2B [1] = assay: Antiinflammatory activity in human BEAS-2B cells assessed as reduction in LPS-induced VCAM-1 mRNA expression incubated for 30 mins followed by LPS stimulation and measured after 24 hrs by qRT-PCR analysis; format: functional, cell-based; conditions: dose 10-20 µM, time 1470.0 min
How it was run: (§1)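 Beas-2B cells seeded at 7.0×10^5/plate overnight at 37 °C, 5% CO₂; pretreated with 10 μM for 30 min, then LPS 1 μg/mL for 24 h. Total RNA extracted with TRIZOL; two-step SYBR Green RT-qPCR. Expressed as percent of LPS control; mean ± SEM of three independent experiments.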

Rattus norvegicus [2] = assay: Antiinflammatory activity against LPS-induced acute lung injury rat model assessed as reduction in IL-6 level in BALF at 10 to 20 mg/kg administered before LPS instillation and measured after 6 hrs by ELISA; format: functional, organism-based; conditions: dose 10-20 mg/kg
How it was run: (§2)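 Rats given intratracheal LPS after pretreatment at 10 or 20 mg/kg; killed 6 h after LPS under anaesthesia; BALF and lung collected. BALF IL-6 and TNF-α measured by ELISA in BALF supernatant; serum IL-6 measured; BALF total cells counted; lung MPO activity and TNF-α immunostaining assessed.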

Rattus norvegicus [3] = assay: Antiinflammatory activity against LPS-induced acute lung injury rat model assessed as reduction in TNFalpha expression in lung tissue at 10 to 20 mg/kg administered before LPS instillation and measured after 6 hrs by immunohistochemical analysis; format: functional, organism-based; conditions: dose 10-20 mg/kg; how it was run: as §2
BEAS-2B [4] = assay: Antiinflammatory activity in human BEAS-2B cells assessed as reduction in LPS-induced TNFalpha mRNA expression incubated for 30 mins followed by LPS stimulation and measured after 24 hrs by qRT-PCR analysis; format: functional, cell-based; conditions: dose 10-20 µM, time 1470.0 min; how it was run: as §1
BEAS-2B [5] = assay: Antiinflammatory activity in human BEAS-2B cells assessed as reduction in LPS-induced IL-6 mRNA expression incubated for 30 mins followed by LPS stimulation and measured after 24 hrs by qRT-PCR analysis; format: functional, cell-based; conditions: dose 10-20 µM, time 1470.0 min; how it was run: as §1
[6] = Cytotoxicity against human HL7702 cells assessed as cell survival rate at 10 uM incubated for 24 hrs by MTT assay; format: cell-based; conditions: HL7702 (L02) cells, read-out: Activity
How it was run: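 HL-7702 human normal hepatic cells exposed to 10 μM compound for 24 h; viability measured by MTT assay and given as survival rate, mean ± SD of three experiments.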

RAW264.7 [7] = assay: Antiinflammatory activity in mouse RAW264.7 cells assessed as decrease in LPS-induced TNF-alpha secretion at 10 microM incubated for 30 mins followed by LPS stimulation and measured after 24 hrs by ELISA relative to control; format: functional; conditions: RAW264.7, 24.5 h, time 1470 min
How it was run: (§3)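 RAW264.7 cells in DMEM with 10% FBS at 37 °C, 5% CO₂; pretreated with 10 μM for 30 min, then LPS 0.5 μg/mL for 24 h. Medium TNF-α and IL-6 measured by ELISA and normalized to total protein of viable cells; percent inhibition, mean ± SD of three experiments.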

BEAS-2B [8] = assay: Antiinflammatory activity in human BEAS-2B cells assessed as reduction in LPS-induced IL-1beta mRNA expression incubated for 30 mins followed by LPS stimulation and measured after 24 hrs by qRT-PCR analysis; format: functional, cell-based; conditions: dose 10-20 µM, time 1470.0 min; how it was run: as §1
Mus musculus = assay: Antiinflammatory activity against LPS-induced septic shock C57BL/6 mouse model assessed as proportion of died animals at 10 mg/kg, iv administered daily before LPS administration and monitored for 7 days (reference value: 100%); format: functional; conditions: time 7 day
How it was run: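 Male C57BL/6 mice, n = 10 per group, were given the test agent as its hydrochloride salt (10 mg/kg IV) or saline vehicle. LPS (20 mg/kg IP) was injected afterwards. Survival was recorded every 24 h for 7 days after LPS.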

RAW264.7 [9] = assay: Antiinflammatory activity in mouse RAW264.7 cells assessed as decrease in LPS-induced IL-6 secretion incubated for 30 mins followed by LPS stimulation and measured after 24 hrs by ELISA; format: functional, cell-based; conditions: dose 1-10 µM, time 1470.0 min
How it was run: (§4)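 RAW264.7 cells seeded at 4.0×10^5/plate overnight; pretreated at 1, 2.5, 5 or 10 μM for 30 min, then with or without LPS 0.5 μg/mL for 24 h. Medium IL-6 and TNF-α measured by ELISA and normalized to total protein; percent of LPS control, mean ± SEM of three independent experiments.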

[10] = Aqueous kinetic solubility of compound at pH 7.4; format: physicochemical; conditions: read-out: Kinetic_solubility
Rattus norvegicus [11] = assay: Antiinflammatory activity against LPS-induced acute lung injury rat model assessed as decrease in neutrophil infiltration in lungs by measuring decrease in MPO activity at 10 to 20 mg/kg administered before LPS instillation and measured after 6 hrs; format: functional, organism-based; conditions: dose 10-20 mg/kg; how it was run: as §2
Rattus norvegicus [12] = assay: Antiinflammatory activity against LPS-induced acute lung injury rat model assessed as reduction in TNF-alpha level in BALF at 10 to 20 mg/kg administered before LPS instillation and measured after 6 hrs by ELISA; format: functional, organism-based; conditions: dose 10-20 mg/kg; how it was run: as §2
Rattus norvegicus [13] = assay: Antiinflammatory activity against LPS-induced acute lung injury rat model assessed as reduction in CD-68 stained macrophage numbers in lungs at 10 to 20 mg/kg administered before LPS instillation and measured after 6 hrs by immunohistochemical analysis; format: functional, organism-based; conditions: dose 10-20 mg/kg
How it was run: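 Lung sections from rats given intratracheal LPS, pretreated at 10 or 20 mg/kg, killed 6 h after LPS; immunohistochemistry for the macrophage marker CD68, with CD68-positive cells counted.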

RAW264.7 [14] = assay: Antiinflammatory activity in mouse RAW264.7 cells assessed as decrease in LPS-induced IL-6 secretion at 10 microM incubated for 30 mins followed by LPS stimulation and measured after 24 hrs by ELISA relative to control; format: functional; conditions: RAW264.7, 24.5 h, time 1470 min; how it was run: as §3
[15] = Octanol-water partition coefficient, logP of compound; format: physicochemical
Rattus norvegicus [16] = assay: Antiinflammatory activity against LPS-induced acute lung injury rat model assessed as reduction in total cells in BALF at 10 to 20 mg/kg administered before LPS instillation and measured after 6 hrs; format: functional, organism-based; conditions: dose 10-20 mg/kg; how it was run: as §2
RAW264.7 [17] = assay: Antiinflammatory activity in mouse RAW264.7 cells assessed as decrease in LPS-induced TNF-alpha secretion incubated for 30 mins followed by LPS stimulation and measured after 24 hrs by ELISA; format: functional, cell-based; conditions: dose 1-10 µM, time 1470.0 min; how it was run: as §4
Rattus norvegicus [18] = assay: Antiinflammatory activity against LPS-induced acute lung injury rat model assessed as reduction in lung wet/dry ratio at 10 to 20 mg/kg administered before LPS instillation and measured after 6 hrs; format: functional, organism-based; conditions: dose 10-20 mg/kg
How it was run: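 Edema index in rats killed 6 h after intratracheal LPS, with pretreatment at 10 or 20 mg/kg: right upper lung lobe excised, blotted and weighed wet, then dried at 65 °C for 48 h and reweighed; wet/dry weight ratio calculated.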

Rattus norvegicus [19] = assay: Antiinflammatory activity against LPS-induced acute lung injury rat model assessed as reduction in destruction of epithelial and endothelial cell structure in lungs at 10 to 20 mg/kg administered before LPS instillation and measured after 6 hrs by hematoxylin and eosin staining based microscopic analysis; format: functional, organism-based; conditions: dose 10-20 mg/kg
How it was run: (§5)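 Rats pretreated at 10 or 20 mg/kg, then intratracheal LPS; lungs taken 6 h later, fixed in 4% paraformaldehyde, paraffin-embedded, cut at 5 μm, stained with hematoxylin-eosin, and examined by light microscopy for edema, hemorrhage, cell infiltration and epithelial/endothelial damage.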

Rattus norvegicus [20] = assay: Antiinflammatory activity against LPS-induced acute lung injury rat model assessed as reduction in IL-6 level in serum at 10 to 20 mg/kg administered before LPS instillation and measured after 6 hrs by ELISA; format: functional, organism-based; conditions: dose 10-20 mg/kg; how it was run: as §2
Rattus norvegicus [21] = assay: Antiinflammatory activity against LPS-induced acute lung injury rat model assessed as reduction in total protein content in BALF at 10 to 20 mg/kg administered before LPS instillation and measured after 6 hrs by BCA protein assay; format: functional, organism-based; conditions: dose 10-20 mg/kg
How it was run: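 Left lung lavaged with saline (3 × 1.5 mL) 6 h after intratracheal LPS in rats pretreated at 10 or 20 mg/kg; lavage spun at 1000 rpm for 10 min; supernatant protein measured by BCA assay.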

Rattus norvegicus [22] = assay: Antiinflammatory activity against LPS-induced acute lung injury rat model assessed as reduction in alveolar hemorrhage in lungs at 10 to 20 mg/kg administered before LPS instillation and measured after 6 hrs by hematoxylin and eosin staining based microscopic analysis; format: functional, organism-based; conditions: dose 10-20 mg/kg; how it was run: as §5
Rattus norvegicus [23] = assay: Antiinflammatory activity against LPS-induced acute lung injury rat model assessed as reduction in inflammatory cell infiltration in lungs at 10 to 20 mg/kg administered before LPS instillation and measured after 6 hrs by hematoxylin and eosin staining based microscopic analysis; format: functional, organism-based; conditions: dose 10-20 mg/kg; how it was run: as §5
[24] = Chemical stability of compound in PBS buffer containing 5% DMSO at pH 7.4 measured every 5 mins for 25 mins by UV-Vis absorption spectral analysis; format: physicochemical; conditions: pH 7.4, 25 min
How it was run: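 Compound diluted from 1 mM stock in phosphate buffer pH 7.4 containing 5% DMSO; UV-visible spectra recorded from 250 to 600 nm at 25 °C in a 1 cm quartz cuvette, every 5 min for 25 min.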

Rattus norvegicus [25] = assay: Antiinflammatory activity against LPS-induced acute lung injury rat model assessed as reduction in lung edema at 10 to 20 mg/kg administered before LPS instillation and measured after 6 hrs by hematoxylin and eosin staining based microscopic analysis; format: functional, organism-based; conditions: dose 10-20 mg/kg; how it was run: as §5

C=CCc1cc(/C=C2\CN(C3CC3)C/C(=C\c3ccc(N4CCN(C)CC4)cc3)C2=O)ccc1O
Activity (BEAS-2B [1]): Dose-dependent effect
Activity (Rattus norvegicus [2]): Active
Activity (Rattus norvegicus [3]): Active
Activity (BEAS-2B [4]): Dose-dependent effect
Activity (BEAS-2B [5]): Dose-dependent effect
viability at 24 h, 10 µM [6]: 90.3%
inhibition at 10 µM (RAW264.7 [7]): 43.8%
Activity (BEAS-2B [8]): Dose-dependent effect
Activity (Mus musculus): 50%
inhibition (RAW264.7 [9]): Dose-dependent effect
solubility kinetic [10]: 22.5 mg/mL (≈ 47.9 mM)
Activity (Rattus norvegicus [11]): Active
Activity (Rattus norvegicus [12]): Active
Activity (Rattus norvegicus [13]): Active
inhibition at 10 µM (RAW264.7 [14]): 83.3%
logP [15]: 3.48
Activity (Rattus norvegicus [16]): Active
inhibition (RAW264.7 [17]): Dose-dependent effect
Activity (Rattus norvegicus [18]): Active
Activity (Rattus norvegicus [19]): Active
Activity (Rattus norvegicus [20]): Active
Activity (Rattus norvegicus [21]): Active
Activity (Rattus norvegicus [22]): Active
Activity (Rattus norvegicus [23]): Active
Stabilty [24]: Stable
Activity (Rattus norvegicus [25]): Active
